Sampled rows, rich in hits. Any-hit rate of the full collection: about 2.9%.
PRMT1 FP inh – PRMT1 methyltransferase inhibitors, primary screen, biochemical, fluorescence polarization. 370,000 tested, 1.3% active. recombinant PRMT1, activity-based probe fluorescence polarization. inhibition, % at 2.79 µM;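 active = inhibition above about 21% made by adding two undisclosed values, limit read from the data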
SIAE primary – human SIAE inhibitors, primary screen, biochemical, fluorescence polarization, FP-Rh probe, 1536-well HTS | Sialate O-acetylesterase (Homo sapiens), Q9HAT2 | SIAE FP-Rh probe binding | inhibition, % at 9.66 µM | 370,000 tested, 0.69% active;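 active = inhibition above a cutoff: mean of compounds within the control limits plus 3 SD of those, cut at about 17% in these data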;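 also: 0% = plate median of compound wells and 100% = probe without SIAE protein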
HTRA1 inhibitor – HTRA1 serine protease inhibitors, primary screen, biochemical, fluorescence polarization, HTS | Q92743 | recombinant HTRA1, FP-rhodamine activity-based probe | inhibition, % at 5.96 µM | 340,000 tested, 0.5% active | AID 504803, 2011; in the data active = inhibition above about 36%;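 also: 0% = enzyme with DMSO and 100% = wells lacking enzyme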
TCR CD3 inh – inhibitors of human TCR-CD3 interaction, primary screen, biochemical, fluorescence, TAMRA-labeled TCR probe; inhibition, % at 9.4 µM; 360,000 tested, 0.37% active; AID 651800, 2012; in the data active = inhibition above about 19%;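 also: recombinant mutant TCR 2C K166C tagged with TAMRA read by polarization; 0% = receptor in buffer alone and 100% = receptor with positive control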
mABHD4 FP – ABHD4 inhibitors, primary screen, biochemical, fluorescence polarization, mouse. AID 720543, 2013. purified mABHD4, FP-Rh probe fluorescence polarization. inhibition, % at 8.92 µM. 370,000 tested, 0.54% active;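 active = inhibition exceeding the mean over every tested compound plus 3 SD, cut at about 30% in these data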;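 also: 0% = plate median of compound wells and 100% = S159A mutant with DMSO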
Target sequence (Q8VD66 whole entry, looked up): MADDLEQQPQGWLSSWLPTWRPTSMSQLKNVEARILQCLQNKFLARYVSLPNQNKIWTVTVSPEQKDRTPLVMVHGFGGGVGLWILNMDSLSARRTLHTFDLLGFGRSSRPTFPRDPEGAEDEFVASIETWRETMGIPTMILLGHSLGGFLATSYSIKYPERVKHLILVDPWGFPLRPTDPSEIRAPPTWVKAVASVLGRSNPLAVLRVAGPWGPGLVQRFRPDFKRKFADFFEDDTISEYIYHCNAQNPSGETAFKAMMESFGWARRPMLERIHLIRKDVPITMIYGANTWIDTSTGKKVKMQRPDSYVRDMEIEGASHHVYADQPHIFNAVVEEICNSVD
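Test system: mouse ABHD4 enzyme, wild type. Reagent: FP-Rh fluorescent activity-based probe, added after compound pre-incubation. Timing: pre-incubation 45 min, probe exposure 60 min, at 25 °C. Technique: FP readout, ex 525 nm / em 598 nm. Benchmarks: high control S159A mutant with DMSO, low control median of compound wells.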
PAD4 FP inh – human PAD4 inhibitors, primary screen, biochemical, fluorescence polarization, 1536-well format. inhibition, % at 6.36 µM. Protein-arginine deiminase type-4 (Homo sapiens), Q9UM07. 330,000 tested, 0.41% active. recombinant PAD4, RCA probe fluorescence polarization;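 active = percent inhibition above a cutoff equal to the mean of all tested compounds plus 3 SD, cut at about 15% in these data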;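 also: 0% = PAD4 with RCA probe and DMSO and 100% = probe without PAD4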
PRMT1 confirm – PRMT1 methyltransferase inhibitors, confirmation, biochemical, fluorescence polarization, triplicate | shares compounds with PRMT1 FP inh | recombinant His-PRMT1, activity-based probe fluorescence polarization | inhibition, % at 2.79 µM | 3,300 tested, 42% active;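 active = mean inhibition across replicates above the hit cutoff derived for the earlier primary screen, cut at about 22% in these data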
mABHD4 conf – ABHD4 inhibitors, retest, confirmation, biochemical, fluorescence polarization, mouse. shares compounds with mABHD4 FP. inhibition, % at 8.92 µM. purified mABHD4, FP-Rh probe fluorescence polarization. 1,800 tested, 55% active. AID 720658, 2013;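 active = mean inhibition across replicates above the hit cutoff set in the primary screen, cut at about 30% in these data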;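 also: 0% = wild-type ABHD4 with DMSO and 100% = catalytically dead S159A mutant with DMSO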
SIAE confirm – human SIAE inhibitors, retest, confirmation, biochemical, fluorescence polarization, FP-Rh probe, triplicate. shares compounds with SIAE primary. SIAE FP-Rh activity-based probe. inhibition, % at 9.66 µM. 2,300 tested, 13% active. AID 1117263, 2014;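 active = mean inhibition of the replicates above the hit cutoff set in the primary screen, cut at about 17% in these data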;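 also: 0% = SIAE with DMSO and probe and 100% = probe without SIAE; inhibitors lower polarization as more probe stays unbound to SIAE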
Starred values were filed as active, the others as inactive; · = no result shown; + = active, no number.

SMILES	PRMT1 FP inh	SIAE primary	HTRA1 inhibitor	TCR CD3 inh	mABHD4 FP	PAD4 FP inh	PRMT1 confirm	others
C=CCN=C(SCC(=O)c1ccc(Cl)cc1)c1c(O)n(C)c(=O)n(C)c1=O	29.4*	-2.6	6.8	10.4	-6.4	1.9	31.3*
Cc1cccc(C(C)c2cnc[nH]2)c1C (stereo unspecified)	1.5	-0.4	·	·	-1.7	·	·
O=C1NC(=O)C(=Cc2c(Cl)cccc2Cl)C(=O)N1	31.5*	-0.6	1.2	-3.0	-4.7	·	19.0
CCCCNC(=O)c1c(N)n(CCCOC)c2nc3ccccc3nc12	4.2	3.3	-12.6	-3.3	6.5	2.2	·
Cc1ccc(-n2c(=S)[nH]c3ccccc3c2=O)cc1F	-1.4	-15.2	-40.2	9.1	17.2	·	·
CC(C)CCn1c(N)c(C(=O)NCc2cccs2)c2nc3ccccc3nc21	·	·	-9.5	·	·	-4.2	·
O=c1c2ccccc2nc(-c2ccccc2)n1-c1ccccc1	-1.6	-3.9	7.6	-0.4	-2.3	-2.1	·
O=S(=O)(c1cc(Cl)cc(Cl)c1)N1Cc2cc(-c3cccc(F)c3)ccc2-n2nncc2C1	-1.4	-2.3	·	2.9	5.8	·	·
COc1cccc(-c2ccc3c(c2)C2c4cnnn4-c4ccccc4C(=O)N2CC3)c1 (stereo unspecified)	-0.9	2.7	·	2.1	6.0	·	·
Cc1nn(CCC#N)c2c1P(=S)(N1CCCC1)OC(c1ccc(F)cc1)=N2 (stereo unspecified)	76.6*	5.8	4.5	6.7	6.6	-0.5	43.6*
CCN1/C(=C/C=C/C2=[N+](CC)c3ccccc3C2(C)C)C(C)(C)c2ccccc21	155.5*	+	-288.0	-83.2	+	·	130.6*	mABHD4 conf=+;SIAE confirm=+
CN1C(=O)C(=Cc2ccc(Sc3ccccc3)o2)C(=O)N(C)C1=S	36.3*	-11.7	-7.2	-40.9	-22.1	-16.7	75.6*
O=P(Oc1ccccc1)(Oc1ccccc1)C(O)c1ccc(Cl)cc1 (stereo unspecified)	3.5	1.5	-7.5	3.3	32.5*	-0.1	·	mABHD4 conf=16.0
COc1cccc(C(c2nnnn2C(C)(C)C)N2CCC3(CC2)C(=O)NCN3c2ccccc2)c1OC (stereo unspecified)	-7.2	11.3	·	6.7	-4.2	·	·
NC(Cc1ccc(N(CCCl)CCCl)cc1)C(=O)O (stereo unspecified)	2.3	-1.8	·	·	9.7	·	·
C=CCOC(=O)C1C(C(=O)O)C2(Cl)C(Cl)=C(Cl)C1(Cl)C2(Cl)Cl (stereo unspecified)	63.9*	1.7	0.5	-0.9	-1.1	·	5.6
C=C1[C@@H](C)C2[C@H](Cc3ccccc3)NC(=O)[C@]23[C@H](OC(C)=O)/C=C/[C@@](C)(O)C(=O)[C@@H](C)C/C=C/[C@H]3[C@@H]1O (stereo partly specified)	-6.4	-2.0	·	·	-1.0	·	·
COc1ccc(-c2ccc3c(c2)CN(C(=O)NC2CCCCC2)Cc2cnnn2-3)cc1	4.6	-11.1	·	-8.8	-24.3	·	·
CC/C(=N\NC(=S)Nc1ccccc1)c1c(O)[nH]c(=O)[nH]c1=O	45.3*	2.0	-4.3	-3.4	6.7	-1.6	46.1*
CC(NC(=O)OCc1ccccc1)P(=O)(Oc1ccccc1)Oc1ccccc1 (stereo unspecified)	-5.9	-4.1	·	·	-4.4	·	·
CN1C[C@H](O)[C@H]2C[C@@H]1c1ccccc1O2	-1.3	-4.7	·	-0.2	-1.3	·	·
O=C(CNCc1c(F)cccc1F)N1CCC2(CC1)OCCO2	-5.8	2.2	·	·	-0.1	·	·

High-throughput results as filed in PubChem.
